Published values pooled from the literature.
Each line is one published result; the experiments were not run side by side.
Organism: Plasmodium falciparum
Effect on: parasite growth

SMILES | test | test system | conditions | EC50 [nM]
COc1cc2[nH]c(C)c(-c3ccccc3)c(=O)c2cc1Cl |  | W2 | drug-resistant strain, blood stage | 26.2
OC(c1cc(C(F)(F)F)nc2c(C(F)(F)F)cccc12)C1CCCCN1 (stereo not drawn) | SYBR Green | 3D7 |  | 20.3
Cc1cc(NC2Cc3cc(F)c(F)cc3C2)n2nc(C(C)(F)F)nc2n1 |  | K1 | drug-resistant strain, blood stage | 49
CCN(CC)CCCC(C)Nc1ccnc2cc(Cl)ccc12 (stereo not drawn) | SYBR Green | TM90 | 72 h, drug-resistant strain, blood stage | 89
Cc1cc(Nc2ccc(Cl)c(Cl)c2)n2nc(C)nc2n1 | SYBR Green | 3D7 |  | 106
Cc1cc(N[C@H]2CCc3ccc(Cl)cc3C2)n2nc(C(C)(F)F)nc2n1 |  | K1 | drug-resistant strain, blood stage | 1.7
COc1cc2[nH]c(C)c(-c3ccc(Oc4ccc(OC(F)(F)F)cc4)cc3)c(=O)c2cc1Cl | SYBR Green | TM90 | 72 h, drug-resistant strain, blood stage | 1
C[C@@H]1C[C@@H]([C@H](O)CC2CC(=O)NC(=O)C2)C(=O)[C@@H](C)C1 | SYBR Green | 3D7 | blood stage | 200
CN1CCN(S(=O)(=O)c2ccc(-c3ccc4ncnc(Nc5ccc(OCc6cccc(F)c6)c(Cl)c5)c4c3)cc2)CC1 | SYBR Green | W2 | drug-resistant strain, blood stage | 44
O=C1C(O)=C([C@H]2CC[C@H](c3ccc(Cl)cc3)CC2)C(=O)c2ccccc21 | SYBR Green | D6 | 72 h, blood stage | < 0.25
CN1CCCN(S(=O)(=O)c2ccc(-c3ccc4ncnc(Nc5ccc(OCc6cccc(F)c6)c(Cl)c5)c4c3)cc2)CC1 | SYBR Green | W2 | drug-resistant strain, blood stage | 52
COc1ccc(-n2ccnc2SCC(=O)Nc2cccc(C(F)(F)F)c2)c(OC)c1 | SYBR Green | 3D7 |  | 88.5
